Reference: ChEMBL document CHEMBL4513216, “Probing the Open Global Health Chemical Diversity Library for Multistage-Active Starting Points for Next-Generation Antimalarials” (ACS Infect Dis, 2020)

Experiment: Toxicity liver stage against HepG2, at 10uM
Format: cell-based
Design: test concentration 10 uM, cell line HepG2-A16-CD81EGFP
Conditions: human, HepG2-A16-CD81EGFP cells; read-out: INHIBITION
Summary of the method: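 Uninfected HepG2-A16-CD81EGFP cells, 3 × 10^3 per well, 1536-well, plated on prespotted compound at 10 μM final, parasite-free screening media added to match infected plates; puromycin 10 μM positive, DMSO 0.5% negative; run in parallel with 48 h PbLuc assay at 37 °C, 5% CO2; viability by CellTiter-Glo luminescence, normalized to controls.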

Row | SMILES | cytotoxicity at 10 µM [%]
1 | O=C(c1cnc2ccc(F)cc2c1NCc1ccccn1)N1CCCC1 | 3
2 | O=C(c1ccc2ccccc2c1)C1CCCN(C(=O)Cn2cnnn2)C1 (stereo not given) | 1.54
3 | Cc1cc(-c2nn(C)c(Cl)c2CN2CCCCC(N)C2)no1 (stereo not given) | -2.1
4 | Cc1cnn(CC2CCCN2C(=O)c2cccc3c2OCO3)c1 (stereo not given) | -5.25
5 | CCCN1CCC(CC(=O)NCc2cc(O)ncn2)CC1 | 14.7
6 | NC(=O)CSc1nnc2n1N=CN(c1ccccc1F)C2 | -3.78
7 | CC(C)N1CCCC(C(=O)N2CCN(c3cnn(C)c(=O)c3)CC2)C1 (stereo not given) | -3.75
8 | Cc1csc(CNCC(C)c2nc3ccccc3o2)n1 (stereo not given) | -15.6
9 | COc1ccccc1CNC(C)c1cnc2cc(C)nn2c1C (stereo not given) | 8.32
10 | CC(=O)c1cccc(C(=O)N2C[C@@H](CN3CCCCCC3)[C@@H](CO)C2)c1 | 3.32
11 | O=C(c1cccnc1-n1cccn1)N1CCN(CC2CC2)CC1 | -4.71
12 | CNC(=O)CN(C)CC1(c2ccc(Br)cc2)CC1 | 3.89
13 | Cc1ccccc1CC(=O)N1C[C@@H]2CC[C@H]1CN(Cc1cccnc1)C2 | -2.36
14 | CNC(=O)[C@@]12CCO[C@@H]1CCN(S(=O)(=O)c1cccc(F)c1)C2 | -73.8
15 | NC(=O)C1Cn2ccnc2C2(CCN(C(=O)c3ccncc3)CC2)O1 (stereo not given) | -103
16 | CNC(=O)[C@@H]1C[C@H](N)CN1Cc1cc2cc(C)cc(C)c2[nH]c1=O | -1.72
17 | CN(CC1(O)CCN(c2ccccn2)C1)C(=O)Cc1ccsc1 (stereo not given) | -11.7
18 | O=C(Nc1cc(C(F)(F)F)c[nH]c1=O)N1CCOCC1 | -3.03
19 | COc1ccc(CN2CC(O)CN(C(=O)C3CCC3)CC2=O)cc1 (stereo not given) | -12.8
20 | Cn1ccc2c(C(=O)N3CCCC3c3noc(C4CC4)n3)cccc21 (stereo not given) | -7.82
21 | O=C1CCN(C(=O)CCc2cc(Br)cs2)CCN1 | -2.1
22 | CN(C)C(=O)Cc1ccccc1NCc1noc(-c2ccccc2)n1 | 6.95
23 | Cc1cc(CN2C[C@@H]3COC[C@@H](C(=O)N4CCCCO4)[C@@H]3C2)oc1C | -72.8
24 | CCNC(=O)C1(CC2CC(c3ccccc3OC)=NO2)CCOCC1 (stereo not given) | -26.8
25 | CCn1nc2c(cc1=O)CN(Cc1nc(N)c3ccccc3n1)CC2 | -5.59
26 | Cc1[nH]nc2ncc(C(=O)N3CCN(CC(C)(C)O)CC3)cc12 | -0.0414
27 | CN(C)C(=O)c1cccc(NC(=O)N2CCCC(C(F)(F)F)C2)c1 (stereo not given) | 6.37

Row | SMILES | cytotoxicity at 10 µM [%]
28 | Cc1nc(C)n(CC2CCCN(CCC(=O)NC3CCCC3)C2)n1 (stereo not given) | -6.73
29 | Cc1occc1C(=O)N1CCn2c(COCC3CC3)cnc2C1C (stereo not given) | 7.02
30 | Cc1nccn1CCCC(=O)N1CCC(N(C)c2cccnn2)CC1 | -13.4
31 | CN(C)c1ncccc1CNS(=O)(=O)c1ccccc1F | -4.81
32 | CCc1nc(C)sc1CN(Cc1ccncc1)C1CCN(C)CC1 | 6.4
33 | CC1CN(C(=O)c2cnn(-c3ccccn3)c2C(C)C)CC(C)(C)O1 (stereo not given) | -3.09
34 | CCN(CC)S(=O)(=O)c1ccc2c(c1)N(Cc1ccccn1)C(=O)CS2 | 3.51
35 | c1cnc(N2CC3(CCN(Cc4ccncc4)C3)C2)nc1 | -82.8
36 | Cc1cc(CN2CCN(C(=O)NCc3nc(C)cs3)CC2)on1 | -5.01
37 | CC(C)=CCS(=O)(=O)Cc1ccn(-c2cccc(F)c2)n1 | 6.37
38 | O=C(C1CCC1)N1CCC2(CCN(Cc3cccc(F)c3)CC2)CC1 | -4.29
39 | O=C1CCC2(CCN(Cc3cc(F)cc(F)c3)CC2)CN1CCO | -11.6
40 | CCC(=O)N1CCC(c2nc(N3CCCC3)ncc2S(C)(=O)=O)CC1 | 3.86
41 | CCCn1nc2c(cc1=O)CN(Cc1nc(C)c(C)o1)CC2 | -6.16
42 | Cc1c(C(=O)N2CCN(C)[C@@H]3CS(=O)(=O)C[C@@H]32)[nH]c2ccc(F)cc12 | -9.2
43 | O=C1CC2(CCN(CC3CC3)C2)CN1c1cccc(F)c1 (stereo not given) | -6.25
44 | COc1cc2c(cc1-c1nc3c(cnn3C(C)C(C)C)[nH]1)OCO2 (stereo not given) | 8.61
45 | O=C(CSCc1ccccn1)NCC1CCN(C2CC2)C1 (stereo not given) | -14.8
46 | Cc1cc(CC(=O)N2CCN(CC(C)C)[C@@H]3CS(=O)(=O)C[C@@H]32)ccc1F | -2.22
47 | Nc1cc(-c2cc(O)cc(C(=O)O)c2)c2cc[nH]c2n1 | 6.77
48 | CCN(Cc1ncc(C(C)(C)C)o1)Cc1ccccc1C | -9.11
49 | CN(CC1(O)CCCN(c2ccccn2)C1)C(=O)CCc1cccs1 (stereo not given) | -26.9
50 | CC(C)c1nnc2n1CCN(C(=O)c1ccnc(-n3ccnc3)c1)C2 | -29
51 | Cc1ccc(OCC2CCCN(c3nc(CO)cs3)C2)cc1 (stereo not given) | 5.4
52 | O=C1CC(Cc2ccc(NC(=O)c3cccc(F)c3)cc2)C(=O)N1 (stereo not given) | -1.39
53 | CN1CCN(C(=O)N2CC[C@@](O)(c3ccccc3)[C@H]3CCCC[C@@H]32)CC1 | -9.67
54 | Cn1cnc(S(=O)(=O)NCCCN2CCCCCC2=O)c1Cl | -15.6

Row | SMILES | cytotoxicity at 10 µM [%]
55 | CCNC(=O)[C@@H]1C[C@H](n2cc(CC3CCCCC3)nn2)CN1 | 1.06
56 | N#Cc1cc(N2CCC(CS(N)(=O)=O)CC2)c2ccccc2n1 | -11.4
57 | COc1ccc(C(=O)N2CCCC(C)C2)cc1F (stereo not given) | -11.6
58 | O=C(Cn1ccc(-c2ccccc2)n1)N1CCN(C(=O)C2CC2)CC1 | -6.58
59 | CCC(=O)N1CCN(C(=O)CCn2cc(Cl)cn2)[C@H]2CS(=O)(=O)C[C@H]21 | -6.39
60 | Cc1cnc(CN(C)CC2CCCN2c2cccnn2)cn1 (stereo not given) | -0.241
61 | Cn1nc2c(cc1=O)CN(Cc1nc(N)c3ccccc3n1)CC2 | -8.86
62 | c1nn(C2CCCCC2)cc1-c1cncn1CCCN1CCCCC1 | 2.37
63 | CN1CCCN(C(=O)NCc2cc(Br)cs2)CC1 | -16.7
64 | COc1cc(C2(C(=O)NC3CCN(CC4CC4)CC3)CC2)ccc1C | -11.2
65 | CCO[C@@H]1CCN(C(=O)c2ccnnc2)[C@@H]1Cc1cnn(C)c1 | -62.8
66 | CCN1CCN(C(=O)COCc2cccc(OC)c2)CC1 | -11.5
67 | C=Cc1ccc(C(=O)N2CCCC(Nc3ccc(F)c(F)c3)C2)cc1 (stereo not given) | -9.03
68 | CC(CNC(=O)c1cccc(C#N)c1)N1CCc2ccccc21 (stereo not given) | -16.3
69 | COCCCC1(CO)CCCN(Cc2nccs2)C1 (stereo not given) | 2.43
70 | OCCN1CCN(Cc2coc(-c3cccc(Cl)c3)n2)CC1 | -21.6
71 | NC(=O)CN1CCCN(C(=O)c2ccn(-c3ccccc3)n2)CC1 | -1.61
72 | CNC(=O)NC(=O)C(NCc1ccccc1)c1ccccc1 (stereo not given) | -52.9
73 | CC[S+](CC)[c-]1c(=O)[nH]c(=O)n(Cc2ccc(F)cc2)c1=O | 4.12
74 | CN(C)CC1COCCN1C(=O)C1(c2cccs2)CCCC1 (stereo not given) | -9.52
75 | CCN(C(=O)CSc1ccc(C(F)(F)F)cn1)C1CC1 | 7.77
76 | CCN(CC)S(=O)(=O)N(Cc1cccc(C)c1)Cc1ccccn1 | -4.88
77 | COc1ccccc1C1=NOC(CC2(C(=O)O)CCOCC2)C1 (stereo not given) | -9.9
78 | CN(C)CCNC(=O)c1cc(-c2cnc(N3CCCC3)nc2)cn1C | 15.7
79 | O=C(NCCCc1ccc(F)cc1)c1ccc(N2CCOCC2)cc1 | -4.45
80 | Cc1ccccc1-c1cncc(C2CCN(C(=O)CN(C)C)CC2)n1 | 3.88
